This assay deals with Myc proto-oncogene protein (Homo sapiens, UniProt P01106). The experiment in a line: Inhibition of Myc signaling pathway in human HeLa cells assessed as inhibition of PMA induced luciferase treated 30 mins before induction. The method, boiled down:
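Reporter assay in cells transfected with pathway luciferase plasmids. Cells plated at 0.015 × 10⁶ per well in 10% FBS, switched after 24 h to DMEM with 1% FBS, then transfected. 24 h after transfection, compound (final 40, 60, 80 or 100 μM) was added, followed 30 min later by inducer (IL-6, TGF-β, wnt3a or PMA). Luciferase was read 4 or 6 h after induction (6 h for Notch, Wnt, Hedgehog). Value is the IC50 or the lowest concentration giving maximal 50–60% inhibition; two independent experiments.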

Myc proto-oncogene protein, sequence (P01106 16-454): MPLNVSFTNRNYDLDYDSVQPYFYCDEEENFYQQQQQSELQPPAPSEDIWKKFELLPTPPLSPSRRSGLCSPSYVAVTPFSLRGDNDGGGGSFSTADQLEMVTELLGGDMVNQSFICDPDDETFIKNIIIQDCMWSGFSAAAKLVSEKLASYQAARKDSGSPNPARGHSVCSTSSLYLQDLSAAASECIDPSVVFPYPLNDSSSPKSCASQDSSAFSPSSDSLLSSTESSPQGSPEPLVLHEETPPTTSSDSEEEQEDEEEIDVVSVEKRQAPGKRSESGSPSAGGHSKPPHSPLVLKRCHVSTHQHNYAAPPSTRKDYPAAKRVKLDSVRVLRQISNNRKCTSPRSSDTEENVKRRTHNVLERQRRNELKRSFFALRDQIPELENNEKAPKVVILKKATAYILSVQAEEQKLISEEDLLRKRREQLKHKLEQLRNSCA

The term IC50 denotes the concentration that gives 50% inhibition. In the case of `COc1cc(/C=C\c2ccc(OC)c(OC)c2)cc(OC)c1` [(Z)-3,4,3'',5''-Tetramethoxystilbene], the IC50 is 60 µM.

(Values after BindingDB's records for doi:10.1021/np300893n (The University of Mississippi, 2013).)
